Measured values: ChEMBL document CHEMBL1132120, “Identification of highly selective inhibitors of collagenase-1 from combinatorial libraries of diketopiperazines” (J Med Chem, 1999)
pIC50: −log10 of the molar value.

Legend:
Interstitial collagenase = target: T1, Interstitial collagenase (Homo sapiens, UniProt P03956); assay: Inhibitory activity against Matrix metalloprotease-1
T1 sequence (P03956 whole entry): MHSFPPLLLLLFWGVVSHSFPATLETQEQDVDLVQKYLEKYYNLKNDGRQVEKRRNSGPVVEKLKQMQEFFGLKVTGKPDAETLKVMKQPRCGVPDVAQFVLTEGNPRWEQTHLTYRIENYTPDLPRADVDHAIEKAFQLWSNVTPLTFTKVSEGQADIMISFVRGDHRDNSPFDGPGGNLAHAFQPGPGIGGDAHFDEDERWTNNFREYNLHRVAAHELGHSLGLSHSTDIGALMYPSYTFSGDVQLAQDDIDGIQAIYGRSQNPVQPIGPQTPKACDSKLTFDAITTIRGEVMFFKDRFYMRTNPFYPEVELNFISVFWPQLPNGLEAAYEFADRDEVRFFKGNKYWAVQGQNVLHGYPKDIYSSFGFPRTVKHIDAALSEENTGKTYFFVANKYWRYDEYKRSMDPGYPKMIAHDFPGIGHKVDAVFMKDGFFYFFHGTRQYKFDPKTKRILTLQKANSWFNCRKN
Method in brief: (§1)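 Recombinant enzymes: C-terminally truncated collagenase-1, gelatinase-B and stromelysin. IC50 from nonlinear fit of rate versus inhibitor concentration to v = V0/(1+[I]/IC50). Values are the average of two or more independent determinations, SD ±20% or better.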

[1] = target: Matrix metalloproteinase-9 (Homo sapiens, UniProt P14780); assay: Inhibitory activity against Matrix metalloprotease-9; set-up: species or system Komagataella pastoris; method in brief: as §1
Matrix metalloproteinase-9, sequence (P14780 whole entry): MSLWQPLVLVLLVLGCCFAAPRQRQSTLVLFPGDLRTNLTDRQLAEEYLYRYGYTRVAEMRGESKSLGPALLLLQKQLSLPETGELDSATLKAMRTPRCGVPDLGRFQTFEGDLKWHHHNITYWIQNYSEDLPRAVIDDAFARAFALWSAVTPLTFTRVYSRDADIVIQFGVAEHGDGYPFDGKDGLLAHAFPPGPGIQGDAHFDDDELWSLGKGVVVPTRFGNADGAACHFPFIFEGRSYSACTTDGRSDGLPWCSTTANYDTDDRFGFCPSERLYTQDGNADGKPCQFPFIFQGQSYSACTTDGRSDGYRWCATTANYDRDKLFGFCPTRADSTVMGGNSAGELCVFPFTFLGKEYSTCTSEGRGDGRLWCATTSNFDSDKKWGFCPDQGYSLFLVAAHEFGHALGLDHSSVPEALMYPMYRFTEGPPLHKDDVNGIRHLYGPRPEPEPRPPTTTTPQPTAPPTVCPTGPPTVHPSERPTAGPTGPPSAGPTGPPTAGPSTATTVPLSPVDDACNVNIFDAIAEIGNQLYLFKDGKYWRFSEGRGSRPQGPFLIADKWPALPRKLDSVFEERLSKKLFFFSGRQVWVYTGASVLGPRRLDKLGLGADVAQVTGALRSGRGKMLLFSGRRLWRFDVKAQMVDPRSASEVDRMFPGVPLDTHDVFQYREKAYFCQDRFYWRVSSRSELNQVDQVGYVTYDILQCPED

[2] = Inhibitory activity against stromelysin.; method in brief: as §1

For `CC(C)(C)NC(=O)C(C1CC1)N1C(=O)[C@H](CS)NC(=O)[C@@H]1Cc1ccc([N+](=O)[O-])cc1` (some centres undefined), the pIC50 (Interstitial collagenase) was 7.43 and the pIC50 [1] was 5.93.
Compound `CC(C)(C)NC(=O)C(Cc1ccccc1)N1C(=O)[C@H](CS)NC(=O)[C@@H]1Cc1ccc([N+](=O)[O-])cc1` (some centres undefined) has a pIC50 (Interstitial collagenase) of 7.43 and a pIC50 [1] of 5.92.
For `O=C1N[C@@H](CS)C(=O)N(Cc2ccc3ccccc3n2)[C@H]1Cc1ccc([N+](=O)[O-])cc1`, the pIC50 (Interstitial collagenase) was 7.13, the pIC50 [1] was 5.77 and the pIC50 [2] was < 4.70.
Compound `CC(C)CC(C(=O)NC(C)(C)C)N1C(=O)[C@H](CS)NC(=O)[C@@H]1Cc1ccc([N+](=O)[O-])cc1` (some centres undefined) has a pIC50 (Interstitial collagenase) of 7.62 and a pIC50 [1] of 6.24.
Compound `CCCCOc1ccc(C(C(=O)NC(C)(C)C)N2C(=O)[C@H](CS)NC(=O)[C@@H]2Cc2ccc([N+](=O)[O-])cc2)cc1` (some centres undefined) has a pIC50 (Interstitial collagenase) of 7.14 and a pIC50 [1] of 5.49.
In the case of `CC(C)(C)NC(=O)C(c1ccccc1)N1C(=O)[C@H](CS)NC(=O)[C@@H]1Cc1ccc([N+](=O)[O-])cc1` (some centres undefined), the pIC50 (Interstitial collagenase) was 7.60 and the pIC50 [1] was 5.89.
With `COc1ccc(CN2C(=O)[C@H](CS)NC(=O)[C@@H]2Cc2ccc([N+](=O)[O-])cc2)cc1` the pIC50 (Interstitial collagenase) was 7.33, the pIC50 [1] was 5.92 and the pIC50 [2] was < 4.40.
Work on `COc1ccc(CN2C(=O)[C@H](CS)NC(=O)[C@@H]2CC2CCCCC2)cc1` yielded a pIC50 [2] of 5.42.
Work on `CCCCCCCC(C(=O)NC(C)(C)C)N1C(=O)[C@H](CS)NC(=O)[C@@H]1Cc1ccc([N+](=O)[O-])cc1` (some centres undefined) yielded a pIC50 (Interstitial collagenase) of 7.44 and a pIC50 [1] of 5.82.
For `CCCN1C(=O)[C@H](CS)NC(=O)[C@@H]1Cc1ccc([N+](=O)[O-])cc1`, the pIC50 (Interstitial collagenase) was 7.19, the pIC50 [1] was 5.54 and the pIC50 [2] was < 4.70.
`COc1ccc(CSC[C@H]2C(=O)N[C@@H](CS)C(=O)N2Cc2ccc(OC)cc2)cc1` gave a pIC50 (Interstitial collagenase) of 6.51, a pIC50 [1] of 7.28 and a pIC50 [2] of 5.96.
Work on `COc1ccc(CN2C(=O)[C@H](CS)NC(=O)[C@@H]2Cc2ccccc2)cc1` yielded a pIC50 (Interstitial collagenase) of 6.96, a pIC50 [1] of 6.40 and a pIC50 [2] of 5.40.
`CCc1ccc(C(C(=O)NC(C)(C)C)N2C(=O)[C@H](CS)NC(=O)[C@@H]2Cc2ccc([N+](=O)[O-])cc2)cc1` (some centres undefined) gave a pIC50 (Interstitial collagenase) of 7.39 and a pIC50 [1] of 5.59.
For `CCCN1C(=O)[C@H](CS)NC(=O)[C@@H]1Cc1ccc(NC(C)=O)cc1`, the pIC50 (Interstitial collagenase) was < 4.40, the pIC50 [1] was < 4.40 and the pIC50 [2] was < 4.40.
`CC(C)(C)NC(=O)C(c1ccc(Oc2ccccc2)cc1)N1C(=O)[C@H](CS)NC(=O)[C@@H]1Cc1ccc([N+](=O)[O-])cc1` (some centres undefined) gave a pIC50 (Interstitial collagenase) of 6.97 and a pIC50 [1] of 5.36.
`CC(C)(C)NC(=O)C(c1ccc(-c2ccccc2)cc1)N1C(=O)[C@H](CS)NC(=O)[C@@H]1Cc1ccc([N+](=O)[O-])cc1` (some centres undefined) showed a pIC50 (Interstitial collagenase) of 6.99 and a pIC50 [1] of 5.37.
In the case of `COc1ccc(C(C(=O)NC(C)(C)C)N2C(=O)[C@H](CS)NC(=O)[C@@H]2Cc2ccc([N+](=O)[O-])cc2)cc1` (some centres undefined), the pIC50 (Interstitial collagenase) was 7.68 and the pIC50 [1] was 5.89.
